Source: ChEMBL document CHEMBL4513216, “Probing the Open Global Health Chemical Diversity Library for Multistage-Active Starting Points for Next-Generation Antimalarials” (ACS Infect Dis, 2020)

Assay: Toxicity liver stage against HepG2, at 10uM
Format: cell-based
Parameters: test concentration 10 uM, cell line HepG2-A16-CD81EGFP
Conditions: human, HepG2-A16-CD81EGFP cells; read-out: INHIBITION
Procedure, shortened: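 Uninfected HepG2-A16-CD81EGFP cells, 3 × 10^3 per well, 1536-well, plated on prespotted compound at 10 μM final, parasite-free screening media added to match infected plates; puromycin 10 μM positive, DMSO 0.5% negative; run in parallel with 48 h PbLuc assay at 37 °C, 5% CO2; viability by CellTiter-Glo luminescence, normalized to controls.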

Row | SMILES | cytotoxicity at 10 µM [%]
1 | Cn1c(CC(=O)O)c(Sc2ccccc2)c2ccccc21 | 4.35
2 | COc1cccc(CNc2c(O)c(=O)c2=O)c1 | 5.78
3 | COc1ccc(C)cc1NC(=O)Nc1cnc(O)nc1O | -3.79
4 | CC1=C(c2ccc(F)cc2)S(=O)(=O)N=C1N1CCc2ccccc21 | -1.29
5 | COCC(O)CN1CCC(=O)N(CC(=O)C(C)(C)C)Cc2ccccc21 (configuration not stated) | 6.31
6 | CC(C)CC(=O)N1CC(=O)N(CCc2ccccc2)CC(O)C1 (configuration not stated) | -6.4
7 | CCOC(=O)N1CC(=O)N(Cc2cccc(OC)c2OC)CC(O)C1 (configuration not stated) | -3.66
8 | O=C(Cc1csc(-c2ccccc2F)n1)NCc1cccc(C(=O)O)c1 | -5.48
9 | O=C(c1ccccc1F)N1CCN(c2ccc(-n3cccn3)nn2)CC1 | -18.3
10 | O=S(=O)(C1CC1)N1CCC(Cn2cccn2)CC1 | -8.29
11 | O=S(=O)(c1ccccc1Br)N1CCC2(CC1)OCCS2 | -1.86
12 | COCCN(Cc1ccoc1)S(=O)(=O)c1ccc(F)c(C)c1 | -7.15
13 | O=C(NCC1CC1)[C@@H]1C[C@@H]2CCN(Cc3ccccc3)C[C@H]2O1 | 4.21
14 | c1coc(CN2CC[C@@H]3O[C@@H](COCc4ccncc4)CC[C@@H]32)c1 | -155
15 | COCC1COCCC12CCN(C(=O)Cc1ccc(F)cc1)CC2 (configuration not stated) | 1.68
16 | Cc1ccc(S(=O)(=O)N2Cc3c(CN(C)C)nn(C)c3C2)cc1 | 2.32
17 | O=C1CCCN1CC1CN(C(=O)C2CCOCC2)Cc2nccn2C1 (configuration not stated) | 3.33
18 | C[C@H](NC(=O)OC(C)(C)C)c1nnc(S(=O)(=O)Cc2cccc(F)c2)o1 | -6.91
19 | O=C(O)C1CCN(C(=O)Cn2ccc3c(Cl)cccc32)CC1 | -3.91
20 | CC(=O)c1cccc(S(=O)(=O)NCCNC(=O)c2snnc2C)c1 | -0.302
21 | CCn1nccc1CN(C)c1nc(N)nc2c1nc(C)n2C | -4.83

Row | SMILES | cytotoxicity at 10 µM [%]
22 | CSCc1cccc(S(=O)(=O)NCCO)c1 | -0.138
23 | CCOc1ccc2oc(-c3cnn(C)c3C)c(O)c(=O)c2c1 | 7.72
24 | CN(C)C(=O)c1c[nH]nc1-c1ccc(CNC(=O)c2cnccn2)cc1 | -0.56
25 | Cc1nc(Nc2ncccn2)cc(C2CCCN2C)n1 (configuration not stated) | -16.5
26 | CN(C)C(=O)CN1CCC(c2cncc(-c3cccc(Cl)c3)n2)CC1 | -33.3
27 | Cc1cc2c(=O)n3c(nc2s1)CCN(C(=O)c1ccn(C)n1)CC3 | -9.68
28 | Cc1cc(N)cc(C2CN(Cc3cc[nH]n3)CCO2)n1 (configuration not stated) | -29.1
29 | Cc1nc(NC2CCCC2)cc(C2CCN2C(=O)c2cnn(C)c2)n1 (configuration not stated) | 8.89
30 | O=S1(=O)NC2(CCCN(Cc3ccc(F)cc3)C2)COc2ccccc21 (configuration not stated) | 7.63
31 | CC(C)(C)C(O)CN1CCN(Cc2ccc(C#N)cc2)CC1 (configuration not stated) | -8.88
32 | CCC(=O)N1CCN(C(=O)NCc2c(C)cc(C)cc2C)CC1 | 6.12
33 | CCn1nnnc1-c1cccc(NC(=O)CCn2cc(C)cn2)c1 | 1.66
34 | Cc1nc(C(C)NC(=O)NCc2nccn2CC(C)C)cs1 (configuration not stated) | -20.7
35 | Clc1snnc1CN(Cc1cccs1)C1CC1 | -8.78
36 | CSCC(=O)N1CCOC(c2nc(C(C)(C)C)n[nH]2)C1 (configuration not stated) | -9.58
37 | Cc1ccc(CNC(=O)COc2ccc3c(c2)OCC3O)cc1 (configuration not stated) | -5.67
38 | Cc1ccccc1Cn1cnc2oc(C)c(C(=O)O)c2c1=O | -1.49
39 | Cc1ccc(C(=O)Nc2cnn(CC(=O)NC3CCCC3)c2)c(=O)[nH]1 | -4.09
40 | COCC(=O)N(C)Cc1ccc(F)c(F)c1 | -140
41 | CCCc1n[nH]c(C2CN(C(=O)CCn3cc(C)cn3)CCO2)n1 (configuration not stated) | 10.3
42 | Cc1ccc(NC(C)C(=O)NCc2cccs2)cc1Cl (configuration not stated) | -2.27

Row | SMILES | cytotoxicity at 10 µM [%]
43 | FC(F)(F)CN1CCC(CCNc2ncccn2)CC1 | -3.94
44 | Cc1cnn(CCCNC(=O)C2CCCCN2Cc2ccncc2)c1 (configuration not stated) | -7.85
45 | Cc1cnn(CCCNC(=O)C2CCCCN2Cc2cccnc2)c1 (configuration not stated) | -8.97
46 | C[C@@H]1CN(Cc2ccccc2)CCN1C(=O)NCc1nccs1 | -142
47 | CC(C)c1ccc(O)c(C(=O)NC2CCN(c3ncccn3)CC2)c1 | 9.81
48 | COc1nc(C)ccc1CNC(=O)NC(C)Cc1c(C)nn(C)c1C (configuration not stated) | 8.37
49 | CCOCC1CCN(C(=O)c2sc(C)cc2OC(F)F)CC1 | 7.95
50 | CCN1CCN(C(=O)C(C)SC)CC1 (configuration not stated) | 11.4
51 | CCOc1cc(C(=O)O)cc(-c2ccccc2)c1OC | -9.88
52 | CN(C)C(=O)c1cccc(NC(=O)N2CCCC(C(F)(F)F)C2)c1 (configuration not stated) | 6.37
53 | Cc1cc(CN2CCc3nn(C)c(=O)cc3C2)on1 | -8.17
54 | Cn1ccnc1CN1C[C@@H](CN2CCCC2)[C@@H](CO)C1 | 4.34
55 | Cc1cc2ccccc2n1CCC(=O)NCCCc1nnc(N)s1 | 19.6
56 | c1cc(CN2CCC(Cc3noc(C4CC4)n3)CC2)c2c(c1)OCO2 | 7.69
57 | O=C(COCc1ccccc1)N1CCCC(OCc2cccnc2)C1 (configuration not stated) | -2.65
58 | Cc1ccc(OC2(C(=O)O)CCN(C(=O)c3cccs3)CC2)cn1 | 0.92
59 | CC(=O)c1cc(CC(=O)NCc2cccc(F)c2F)cs1 | 2.95
60 | CN(Cc1cnc(N)nc1)C(=O)c1coc(COc2cccc(F)c2)n1 | 0.998
61 | CC(C)n1ccnc1C1CCCN(c2cncc(N(C)C)n2)C1 (configuration not stated) | 10.1
62 | CSCCCNc1nccc(-c2cc(C(=O)O)ccn2)n1 | 3.49
63 | CCN(Cc1nc(COC)no1)Cc1cc2ccc(F)cc2[nH]c1=O | 2.03

Row | SMILES | cytotoxicity at 10 µM [%]
64 | CCn1c(C)cc(C(=O)N2C[C@@H](C(=O)O)[C@H](c3ccccc3C)C2)c1C | -7.71
65 | CCn1c(CC2CCN(S(=O)(=O)N3CCCCC3)CC2)nn(C)c1=O | 1.58
66 | Cc1cccnc1C(Nc1nccc(C2CCCC2)n1)C1CC1 (configuration not stated) | -121
67 | O=C1CCC2(CCNCC2)CN1Cc1nncn1CCc1ccccc1 | -10.1
68 | COc1ccc([C@@H]2CN(C(=O)CCC(F)(F)F)C[C@H]2NC(C)=O)cc1 | 2.12
69 | CC(=O)N1CCN(CC2CCOc3ccccc3C2)CC1 (configuration not stated) | 7.68
70 | Cc1ccc2cc(CNCCCN3CCOCC3)c(=O)[nH]c2c1 | -0.336
71 | CC(=O)Nc1nc(CN2CCCCC2Cn2cncn2)cs1 (configuration not stated) | 1.12
72 | CCN(CCCNCc1c(C)nn(C)c1N(C)C)S(C)(=O)=O | -6.89
73 | CC(O)CN1CCC(CNCc2ccccc2C(F)(F)F)CC1 (configuration not stated) | -9.27
74 | O=C(O)[C@@H]1CCCN1c1nccc(Nc2ccccc2)n1 | 12.2
75 | CCN(CC)Cc1cn2c(n1)CN(C1CCOC1)CC2 (configuration not stated) | 4.12
76 | O=C1CC[C@H]2[C@H](CCN2c2ncc(F)cn2)N1c1cccnc1 | 0.864
77 | COCC(=O)N1CCC2(CC1)COCCN2CCN(C)C | -3.28
78 | Cc1ccc(CN2CC[C@H]3OCC[C@@]3(C(=O)N3CCCO3)C2)o1 | 8.83
79 | CN1CCN(C(=O)NC2CC2)Cc2cccnc21 | -2.96
80 | COc1cc(N2C[C@H]3CN(C(=O)c4cccnc4)C[C@H]3C2)ncn1 | -141
81 | c1ccc(CN2CCc3ncnc(C4CC4)c3CC2)cc1 | -156
82 | Cc1c(Cl)cccc1S(=O)(=O)N1C[C@H]2CC[C@@H](C1)N(C)C2=O | 3.42
